The text below walks through data of PMC7869845 (ACS catalysis, 2020).

Experiment [1] relates to TamI L101V/H102S. Kind of experiment: End-point assay, TamI L101V/H102S. It counts as biochemical, Streptomyces sp. 307-9. To be noted: no change in product profile. In outline:
(§1)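 Site-directed mutants expressed in E. coli BL21(DE3). Reactions in phosphate buffer (50 mM NaH2PO4, pH 7.4, EDTA, dithioerythritol, 10% glycerol) held 500 μM tirandamycin substrate, 2 μM TamI, spinach ferredoxin, 2 μM ferredoxin-NADP+ reductase, and G6P/G6PDH NADPH regeneration. Incubated 3 h at 30 °C, extracted with CHCl3, then C18 reverse-phase HPLC with UV at 354 nm. Run in triplicate.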

Experiment [2] concerns TamI-RhFRED fusion protein. To be noted: first oxidation of 1, second oxidation of 3, final oxidation of 4; cited from earlier work.
In experiment [3] the test system is TamI S397A, T398A, V185A, P43A/V44A variants. Format: biochemical, Streptomyces sp. 307-9. The following applies: end-point assay, TirC to TirE conversion.
For experiment [4], the system named is TamI F92A. Briefly: Spectrophotometric substrate binding assay, TamI F92A. The arrangement: species or system Streptomyces sp. 307-9. In short, it runs like this:
(§2)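 Active P450 was quantified by CO-difference spectra (ε450-490 = 91 mM−1cm−1). Enzyme at 1 μM final in storage buffer was titrated aerobically at room temperature with tirandamycin C from DMSO stocks until saturated. Difference spectra were recorded at 365–429 nm, and peak-minus-trough ΔA was plotted against concentration. Kd came from quadratic tight-binding or hyperbolic fits, averaged over triplicate titrations.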

Experiment [5] concerns TamI L399A/I400A. Kind of experiment: End-point assay, TamI L399A/I400A. Format: biochemical, Streptomyces sp. 307-9. In outline: as §1
For experiment [6], the system named is TamI F92A. Briefly: End-point assay, TamI F92A. It counts as biochemical, Streptomyces sp. 307-9. In outline:
as §1

Experiment [7] deals with TamI double mutant (alanine substitutions at Leu295 and Thr299). Kind of experiment: End-point assay, TamI Leu295/Thr299 alanine double mutant. Format: biochemical, Streptomyces sp. 307-9. In outline: as §1
Experiment [8] relates to TamI L399A/I400A. Kind of experiment: Spectrophotometric substrate binding assay, TamI L399A/I400A. The arrangement: species or system Streptomyces sp. 307-9. In short, it runs like this: as §2

For `CC1=CC[C@H]2O[C@]1(C)O[C@H]([C@H](C)/C=C(C)/C=C/C(O)=C1/C(=O)CNC1=O)[C@H]2C` [compound 1, tirandamycin C], the “TirC to TirE conversion” value in experiment [1] is “significant decrease”. For the same compound, the kcat in experiment [2] is 0.675 s⁻¹. In experiment [3], the “product profile or abundance compared to wild type TamI” value was “no evident changes in product profile or abundance”. Further, the “spectral shift on substrate addition” value in experiment [4] and in experiment [8] was “no shift” throughout. The catalytic activity result is reported as “significantly reduced activity” in experiment [5] and “complete loss of catalytic activity” in experiment [6]. Also, the “ability to convert substrate to 2” value in experiment [7] is given as “wild type activity”.

Turning to `CC1=CC(=O)[C@H]2O[C@]1(C)O[C@H]([C@H](C)/C=C(C)/C=C/C(O)=C1/C(=O)CNC1=O)[C@H]2C` [compound 3, tirandamycin D], the kcat in experiment [2] is 1.4 s⁻¹.

Consider `CC(/C=C/C(O)=C1/C(=O)CNC1=O)=C\[C@@H](C)[C@H]1O[C@@]2(C)O[C@H](C(=O)[C@H]3O[C@]32C)[C@@H]1C` [compound 4, tirandamycin A], for which, in experiment [2], the kcat was 0.00183 s⁻¹.

Broadly, the kcat is the maximal rate divided by the concentration of active sites.
